Laboratory results as given in ChEMBL document CHEMBL3407343, “Functionalized tetrahydro-1H-pyrido[4,3-b]indoles: a novel chemotype with Sirtuin 2 inhibitory activity” (Eur J Med Chem, 2015).
≈ marks a conversion by molar mass, not a printed value. Calls of active or inactive are those of the source. The calls are words filed in the database; no cut-off is given here.

How the values were obtained:
[1] = molecular target: T1, NAD-dependent protein deacetylase sirtuin-1 (Homo sapiens) (UniProt Q96EB6); experiment: Inhibition of human recombinant SIRT1 assessed as deacetylation of N-acetyl lysine residue in p53 (317 to 320) at 10 uM after 30 mins by luciferase-mediated luminescence assay relative to control
T1 sequence (whole entry): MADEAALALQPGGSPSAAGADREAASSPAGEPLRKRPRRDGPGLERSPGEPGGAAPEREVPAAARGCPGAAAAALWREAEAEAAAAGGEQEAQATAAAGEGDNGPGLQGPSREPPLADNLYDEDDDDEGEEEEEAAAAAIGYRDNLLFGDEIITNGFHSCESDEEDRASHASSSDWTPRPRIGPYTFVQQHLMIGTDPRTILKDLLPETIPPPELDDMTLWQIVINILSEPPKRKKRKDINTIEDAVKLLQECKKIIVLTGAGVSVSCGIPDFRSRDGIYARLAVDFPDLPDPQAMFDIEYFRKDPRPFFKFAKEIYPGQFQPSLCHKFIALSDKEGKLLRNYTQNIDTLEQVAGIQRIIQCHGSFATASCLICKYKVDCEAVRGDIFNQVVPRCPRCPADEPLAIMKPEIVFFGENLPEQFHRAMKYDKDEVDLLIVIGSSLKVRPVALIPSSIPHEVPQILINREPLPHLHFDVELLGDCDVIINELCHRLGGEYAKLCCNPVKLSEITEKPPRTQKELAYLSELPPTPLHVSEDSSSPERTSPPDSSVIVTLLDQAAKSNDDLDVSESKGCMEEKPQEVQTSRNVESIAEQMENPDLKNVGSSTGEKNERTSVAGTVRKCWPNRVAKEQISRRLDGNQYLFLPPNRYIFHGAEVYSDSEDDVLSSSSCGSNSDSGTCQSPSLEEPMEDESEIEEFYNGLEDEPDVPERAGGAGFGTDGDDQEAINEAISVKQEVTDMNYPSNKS
In short: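 Recombinant human SIRT1 at 0.1 unit/well, with the enzyme amount chosen from the mid-linear range of a signal-to-noise titration, in Sirt-Glo buffer. Serially diluted inhibitor in DMSO covers a 10^3-fold range, with 2.5% DMSO final. The single-point screen is at a fixed 10 µM. Enzyme and inhibitor were agitated 30 min at 25 °C, then Sirt-Glo reagent added and shaken another 30 min at 25 °C before luminescence was read. Activity is % of the enzyme-only control after blank subtraction. IC50 comes from a sigmoidal fit of % activity against log concentration, run in triplicate across ≥2 independent experiments.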

[2] = molecular target: T2, NAD-dependent protein deacetylase sirtuin-2 (Homo sapiens, UniProt Q8IXJ6); experiment: Inhibition of human recombinant SIRT2 assessed as deacetylation of N-acetyl lysine residue in p53 (317 to 320) after 30 mins by luciferase-mediated luminescence assay
T2 sequence (Q8IXJ6 whole entry): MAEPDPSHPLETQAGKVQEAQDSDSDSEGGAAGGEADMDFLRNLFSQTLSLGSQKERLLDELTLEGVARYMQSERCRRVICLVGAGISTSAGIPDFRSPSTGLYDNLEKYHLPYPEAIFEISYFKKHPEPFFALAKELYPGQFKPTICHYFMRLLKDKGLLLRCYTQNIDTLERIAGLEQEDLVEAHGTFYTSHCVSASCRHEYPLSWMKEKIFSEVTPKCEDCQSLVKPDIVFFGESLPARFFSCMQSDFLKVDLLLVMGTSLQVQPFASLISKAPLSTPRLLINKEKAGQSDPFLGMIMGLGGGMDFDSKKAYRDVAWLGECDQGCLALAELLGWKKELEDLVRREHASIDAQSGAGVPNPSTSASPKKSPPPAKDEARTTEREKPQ

[3] = molecular target: T3, NAD-dependent protein deacetylase sirtuin-1 (Homo sapiens, UniProt Q96EB6); experiment: Inhibition of human recombinant SIRT1 assessed as deacetylation of N-acetyl lysine residue in p53 (317 to 320) after 30 mins by luciferase-mediated luminescence assay
T3 sequence (Q96EB6 whole entry): T1 sequence (whole entry)

Homo sapiens [4] = species on record: Homo sapiens; experiment: Inhibition of protease (unknown origin) using deacetylated peptide as substrate assessed as luminescence at 10 uM after 30 mins relative to control; design: scale not given: the % may be the effect or the level left
In short: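 Counter-screen without sirtuin: compound from DMSO stock diluted in Sirt-Glo buffer, then Sirt-Glo reagent added carrying non-acetylated control peptide. DMSO was 2.5% v/v. Mixed by shaking 30 min at 25 °C, then luminescence read. Result is % of control (peptide plus reagent in vehicle) after subtracting the vehicle-only blank.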

[5] = Self-aggregation of the compound in PBS assessed as derived light scattering count rate at 10 uM at pH 7.4 (reference value: 15.5 +/- 0.4 kilocount/sec); format: physicochemical; conditions: buffer, pH 7.4, 10 µM
[6] = Self-aggregation of the compound in PBS assessed as derived light scattering count rate at 1 uM at pH 7.4 (reference value: 15.5 +/- 0.4 kilocount/sec); format: physicochemical; conditions: buffer, pH 7.4, 1 µM
[7] = Solubility of the compound in phosphate buffer at pH 7.4 at 25 degC by turbimetric method; format: physicochemical
In short: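 Turbidimetric solubility. Compound from DMSO stock was added to phosphate buffer pH 7.4 at 1–50 µM final, with 1% v/v DMSO. Plate shaken 30 min at 25 °C and absorbance read at 620 nm. Solubility is assigned to the concentration range where absorbance rises two-fold or more, from 3 separate determinations.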

Homo sapiens [8] = species on record: Homo sapiens; experiment: Selectivity ratio of IC50 for human recombinant SIRT1 to IC50 for human recombinant SIRT2
[9] = Cytotoxicity against human IMR90 cells assessed as cell viability after 72 hrs by MTS assay; format: cell-based; conditions: IMR-90, 72 h
[10] = Self-aggregation activity of the compound in PBS assessed as derived light scattering count rate at 25 uM at pH 7.4 (reference value: 15.5 +/- 0.4 kilocount/sec); format: physicochemical; conditions: buffer, pH 7.4, 25 µM
[11] = Self-aggregation of the compound in PBS assessed as derived light scattering count rate at 250 uM at pH 7.4 (reference value: 15.5 +/- 0.4 kilocount/sec); format: physicochemical; conditions: buffer, pH 7.4, 250 µM

| inhibition [1] | IC50 [2] | IC50 [3] | Activity (Homo sapiens [4]) | Activity [5] | Activity [6] | SMILES | other results |
| --- | --- | --- | --- | --- | --- | --- | --- |
| inactive | 14 µM | 63 µM | – | – | – | CCCCCCCCn1c2c(c3cc(-c4cnc(N)nc4)ccc31)CN(C(N)=O)CC2 | – |
| – | > 250 µM | – | – | – | – | CN1CCc2[nH]c3ccc(-c4cnc(N)nc4)cc3c2C1 | – |
| 1.1% | – | – | – | – | – | CCCCCCCCn1c2c(c3cc(-c4ccnc(F)c4)ccc31)CNCC2 | – |
| inactive | – | – | – | – | – | CCCCCCCCn1c2c(c3cc(-c4cnc(N)nc4)ccc31)CN(CCO)CC2 | – |
| inactive | 20 µM | – | 98.6% | – | – | CCCCn1c2c(c3cc(-c4ccc(S(C)(=O)=O)cc4)ccc31)CNCC2 | – |
| 5.1% | 10.1 µM | 20 µM | – | – | – | CCCCCCCCn1c2c(c3cc(-c4cccc(C)c4)ccc31)CNCC2 | Ratio IC50 (Homo sapiens [8]): 2 |
| – | 100 µM | – | – | – | – | Cc1cccc(-c2ccc3[nH]c4c(c3c2)CNCC4)c1 | – |
| inactive | – | – | – | – | – | CCCCCCCCn1c2c(c3cc(-c4cnc(N)nc4)ccc31)CN(C(=O)OCC)CC2 | – |
| 15.3% | 20 µM | 56 µM | – | 137 kC/sec | 16.8 kC/sec | CCCCCCCCn1c2c(c3cc(-c4cnc(N)nc4)ccc31)CN(C(C)C)CC2 | – |
| inactive | – | – | – | – | – | CCCCCCCCn1c2c(c3cc(-c4cnc(N)nc4)ccc31)CN(S(C)(=O)=O)CC2 | – |
| 51.8% | 4 µM | 28 µM | 98.6% | 29 kC/sec | 15.6 kC/sec | CCCCCCCCn1c2c(c3cc(-c4ccc(S(C)(=O)=O)cc4)ccc31)CN(C(N)=O)CC2 | solubility kinetic [7]: 1.6 µM (≈ 0.771 µg/mL); IC50 [9]: 14.5 µM |
| 66.4% | 6.2 µM | 21 µM | 98.6% | 178 kC/sec | 17.9 kC/sec | CCCCCCCCn1c2c(c3cc(-c4cccc(C)c4)ccc31)CN(C)CC2 | solubility kinetic [7]: 3.1 µM (≈ 1.2 µg/mL) |
| inactive | – | – | – | – | – | CCCCCCCCn1c2c(c3cc(-c4cccc(C)c4)ccc31)CN(Cc1ccc(O)cc1)CC2 | – |
| inactive | – | – | – | – | – | CCCCCCCCn1c2c(c3cc(-c4cnc(N)nc4)ccc31)CN(CC)CC2 | – |
| inactive | 17.9 µM | > 100 µM | 98.7% | 24 kC/sec | 15.8 kC/sec | CCCCCCCCn1c2c(c3cc(-c4cnc(N)nc4)ccc31)CN(C)CC2 | – |
| 12.8% | 6 µM | > 250 µM | 97.8% | 130.7 kC/sec | 17 kC/sec | CCCCCCCCn1c2c(c3cc(-c4ccc(S(C)(=O)=O)cc4)ccc31)CN(C)CC2 | Ratio IC50 (Homo sapiens [8]): > 40; solubility kinetic [7]: 3.1 µM (≈ 1.4 µg/mL) |
| inactive | 7.8 µM | > 100 µM | 97.1% | 541 kC/sec | 19 kC/sec | CCCCCCCCn1c2c(c3cc(-c4cccc(C)c4)ccc31)CN(C(N)=O)CC2 | – |
| inactive | – | – | – | – | – | CC(C)=CCn1c2c(c3cc(-c4cccc(C)c4)ccc31)CN(Cc1ccc(O)cc1)CC2 | – |
| < 5% | 8.2 µM | > 100 µM | 99% | 769 kC/sec | 32 kC/sec | CCCCCCCCn1c2c(c3cc(-c4cccc(C)c4)ccc31)CN(Cc1ccccc1)CC2 | – |
| 2.4% | 11.8 µM | 38 µM | 96.3% | 137 kC/sec | 16.1 kC/sec | CCCCCCCCn1c2c(c3cc(-c4cnc(N)nc4)ccc31)CNCC2 | solubility kinetic [7]: 6.3 µM (≈ 2.38 µg/mL) |
| inactive | – | – | – | – | – | CCCCCCCCn1c2c(c3cc(F)ccc31)CN(C)CC2 | – |
| inactive | – | – | – | – | – | CCCCCCCCn1c2c(c3cc(F)ccc31)CN(Cc1ccc(O)cc1)CC2 | – |
| inactive | > 100 µM | – | – | – | – | CCCCn1c2c(c3cc(-c4cnc(N)nc4)ccc31)CNCC2 | – |
| inactive | 96 µM | – | – | – | – | CCCCn1c2c(c3cc(-c4cccc(C)c4)ccc31)CNCC2 | – |
| inactive | – | – | – | – | – | CCCCCCCCn1c2c(c3cc(-c4ccnc(F)c4)ccc31)CN(C(N)=O)CC2 | – |
| – | – | – | – | – | – | O=C(OCc1ccccc1)c1ccccc1 [BENZYL BENZOATE] | Activity [10]: 76 kC/sec; Activity [11]: 1148 kC/sec |
| – | 83 µM | – | – | – | – | Cc1cccc(-c2ccc3[nH]c4c(c3c2)CN(C)CC4)c1 | – |
| – | > 250 µM | – | – | – | – | CN1CCc2[nH]c3ccc(-c4ccc(S(C)(=O)=O)cc4)cc3c2C1 | – |

| SMILES | inhibition [1] | IC50 [2] | IC50 [3] | Activity (Homo sapiens [4]) | Activity [5] | Activity [6] | other results |
| --- | --- | --- | --- | --- | --- | --- | --- |
| CCCCCCCCn1c2c(c3cc(-c4cccc(C)c4)ccc31)CN(C(C)C)CC2 | 2.4% | 11.2 µM | 26 µM | 100% | 558 kC/sec | 27 kC/sec | solubility kinetic [7]: 1.6 µM (≈ 0.667 µg/mL) |
| CCCCCCCCn1c2c(c3cc(-c4cccc(C)c4)ccc31)CN(C(=O)OCC)CC2 | inactive | – | – | – | – | – | – |
